Key:
[1] = system: MOLT-4; assay: Cytotoxicity against human MOLT-4 cells assessed as reduction in cell viability measured after 24 hrs by CCK-8 assay; assay type: functional, cell-based; details: MOLT-4, 24 h
Outline: (§1)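 Cells were grown in RPMI-1640 or high-glucose DMEM with 10% FBS at 37 °C, 5% CO2, and seeded at 3 × 10^4 cells/well. Exposure was 24 h across serial concentrations (0−1000 μM in the screen). […] Three independent experiments, mean ± SEM.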

[2] = system: HL-60; assay: Cytotoxicity against human HL-60 cells assessed as reduction in cell viability measured after 24 hrs by CCK-8 assay; assay type: functional, cell-based; details: HL-60, 24 h; outline: as §1
[3] = system: Raji; assay: Cytotoxicity against human Raji cells assessed as reduction in cell viability measured after 24 hrs by CCK-8 assay; assay type: functional, cell-based; outline: as §1
[4] = system: NB4-DR1; assay: Antiproliferative activity against human NB4-DR1 cells assessed as reduction in cell viability incubated for 24 hrs by CCK-8 assay; assay type: functional, cell-based; details: NB4-DR1, 24 h; outline: as §1
[5] = Cytotoxicity against human L02 cells assessed as cell viability at 0 to 50 uM incubated for 24 hrs by CCK-8 assay relative to control; assay type: cell-based; details: dose 0-50 µM, read-out: Activity
Outline: (§2)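 HUVEC and LO2 normal cells were cultured in RPMI-1640 or DMEM with 10% FBS at 37 °C, 5% CO2, and seeded at 3 × 10^4 cells/well. They were exposed for 24 h to graded concentrations. CCK-8 incubation was 3 h at 37 °C, with A450 read and viability expressed versus untreated control. Three independent experiments, mean ± SEM.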

[6] = Cytotoxicity against human L02 assessed as cell viability at 100 uM incubated for 24 hrs by CCK-8 assay relative to control; assay type: cell-based; details: L02 cells, read-out: Activity; outline: as §2
[7] = Cytotoxicity against HUVEC assessed as cell viability at 100 uM incubated for 24 hrs by CCK-8 assay relative to control; assay type: cell-based; details: human, read-out: Activity; outline: as §2
[8] = Induction in caspase-mediated apoptosis in human NB-4 cells assessed as viable cells at 12.5 uM incubated for 24 hrs by Annexin V-FITC/propidium iodide staining based flow cytometry analysis (reference value: 96.6%); assay type: functional; details: read-out: Activity
[9] = Induction in caspase-mediated apoptosis in human NB-4 cells assessed as early apoptotic cells at 12.5 uM incubated for 24 hrs by Annexin V-FITC/propidium iodide staining based flow cytometry analysis (reference value: 2.02%); assay type: functional
[10] = Induction in caspase-mediated apoptosis in human NB-4 cells assessed as viable cells at 50 uM incubated for 24 hrs by Annexin V-FITC/propidium iodide staining based flow cytometry analysis (reference value: 96.6%); assay type: functional; details: read-out: Activity
[11] = Induction in caspase-mediated apoptosis in human NB-4 cells assessed as necrotic cells at 25 uM incubated for 24 hrs in presence of Z-VAD-FMK by Annexin V-FITC/propidium iodide staining based flow cytometry analysis (reference value: 0.167%); assay type: functional
[12] = Induction in caspase-mediated apoptosis in human NB-4 cells assessed as viable cells at 50 uM incubated for 24 hrs in presence of Z-VAD-FMK by Annexin V-FITC/propidium iodide staining based flow cytometry analysis (reference value: 96.8%); assay type: functional; details: read-out: Activity
[13] = Induction in caspase-mediated apoptosis in human NB-4 cells assessed as late apoptotic cells at 50 uM incubated for 24 hrs in presence of Z-VAD-FMK by Annexin V-FITC/propidium iodide staining based flow cytometry analysis (reference value: 1.15%); assay type: functional
[14] = Induction in caspase-mediated apoptosis in human NB-4 cells assessed as early apoptotic cells at 100 uM incubated for 24 hrs in presence of Z-VAD-FMK by Annexin V-FITC/propidium iodide staining based flow cytometry analysis (reference value: 1.84%); assay type: functional
[15] = Induction in caspase-mediated apoptosis in human NB-4 cells assessed as late apoptotic cells at 100 uM incubated for 24 hrs in presence of Z-VAD-FMK by Annexin V-FITC/propidium iodide staining based flow cytometry analysis (reference value: 1.15%); assay type: functional
[16] = Induction in caspase-mediated apoptosis in human NB4-DR1 cells assessed as late apoptotic cells at 12.5 uM incubated for 24 hrs by Annexin V-FITC/propidium iodide staining based flow cytometry analysis (reference value: 1.47%); assay type: functional
[17] = Induction in caspase-mediated apoptosis in human NB4-DR1 cells assessed as necrotic cells at 12.5 uM incubated for 24 hrs by Annexin V-FITC/propidium iodide staining based flow cytometry analysis (reference value: 0.19%); assay type: functional
[18] = Induction in caspase-mediated apoptosis in human NB4-DR1 cells assessed as viable cells at 100 uM incubated for 24 hrs by Annexin V-FITC/propidium iodide staining based flow cytometry analysis (reference value: 96.9%); assay type: functional; details: read-out: Activity
[19] = Induction in caspase-mediated apoptosis in human NB4-DR1 cells assessed as necrotic cells at 100 uM incubated for 24 hrs by Annexin V-FITC/propidium iodide staining based flow cytometry analysis (reference value: 0.19%); assay type: functional
[20] = Induction in caspase-mediated apoptosis in human NB4-DR1 cells assessed as early apoptosis cells at 12.5 uM incubated for 24 hrs in presence of Z-VAD-FMK by Annexin V-FITC/propidium iodide staining based flow cytometry analysis (reference value: 0.875%); assay type: functional
[21] = Induction in caspase-mediated apoptosis in human NB4-DR1 cells assessed as early apoptosis cells at 25 uM incubated for 24 hrs in presence of Z-VAD-FMK by Annexin V-FITC/propidium iodide staining based flow cytometry analysis (reference value: 0.875%); assay type: functional
[22] = Induction in caspase-mediated apoptosis in human NB4-DR1 cells assessed as early apoptosis cells at 100 uM incubated for 24 hrs in presence of Z-VAD-FMK by Annexin V-FITC/propidium iodide staining based flow cytometry analysis (reference value: 0.875%); assay type: functional
[23] = Induction in caspase-mediated apoptosis in human NB4-DR1 cells assessed as late apoptotic cells at 100 uM incubated for 24 hrs in presence of Z-VAD-FMK by Annexin V-FITC/propidium iodide staining based flow cytometry analysis (reference value: 2.54%); assay type: functional
[24] = Terminal half life in ICR mouse at 15 mg/kg, ip administered as single dose measured upto 8 hrs by LC-MS/MS analysis; assay type: ADME, organism-based; details: in vivo
Outline: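 Male ICR mice (30 g) received a single 15 mg/kg i.p. bolus in corn oil. Orbital blood went into K3EDTA tubes at 0.08–8 h, three animals per time point (composite profile). Plasma was protein-precipitated with acetonitrile and analysed by LC–MS/MS; non-compartmental analysis.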

[25] = Toxicity in BALB/c mouse xenografted with human NB-4 cells assessed as body weight loss at 15 mg/kg/day, ip administered for 2 weeks; assay type: organism-based; details: in vivo, 336 h
Outline: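 Female Balb/c nude mice (4 weeks old) injected subcutaneously in the right flank with 2 × 10^6 NB4 cells. At about 0.5 cm tumour diameter, mice were randomised (n = 5). Dosing was 15 mg/kg/d i.p. in corn oil, or corn-oil vehicle, daily for 2 weeks, with body weight recorded throughout; mean ± SEM.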

With C=CC(=O)N1C(=O)CC(c2ccc(F)cc2)Sc2ccccc21 (stereo not given) as the compound, how does the IC50 [1] read?
The IC50 was 75.6 µM.

And the IC50 [2]?
Its IC50 is 86.3 µM.

And the IC50 [3]?
Its IC50 is 28.4 µM.

And the IC50 [4]?
Its IC50 is 26.4 µM.

And the viability at 24 h, up to 50 µM [5]?
The viability at 24 h, up to 50 µM was greater than 80%.

And the viability at 24 h, 100 µM [6]?
Its viability at 24 h, 100 µM is greater than 70%.

What about the viability at 24 h, 100 µM [7] of the same compound?
The viability at 24 h, 100 µM was greater than 70%.

What about the viability at 12.5 µM [8] of the same compound?
The viability at 12.5 µM was 77%.

And the Activity [9]?
The Activity was 8.87%.

And the viability at 50 µM [10]?
The viability at 50 µM was 14.2%.

What about the Activity [11] of the same compound?
Its Activity is 1.38%.

What about the viability at 50 µM [12] of the same compound?
Its viability at 50 µM is 78.6%.

What about the Activity [13] of the same compound?
Its Activity is 11.7%.

What about the Activity [14] of the same compound?
The Activity was 5.35%.

What about the Activity [15] of the same compound?
Its Activity is 19.6%.

And the Activity [16]?
The Activity was 5.54%.

And the Activity [17]?
Its Activity is 0.508%.

And the viability at 100 µM [18]?
Its viability at 100 µM is 42.7%.

What about the Activity [19] of the same compound?
Its Activity is 6.32%.

And the Activity [20]?
The Activity was 0.773%.

What about the Activity [21] of the same compound?
The Activity was 1.04%.

And the Activity [22]?
The Activity was 2.19%.

And the Activity [23]?
Its Activity is 14.2%.

And the “beta t1/2” value [24]?
Its value is 14.2 h.

What about the Activity [25] of the same compound?
The Activity was “Toxic”.
